# Measured values reported in ChEMBL document CHEMBL3580574, “Design, Synthesis, and Biological Evaluation of Hexacyclic Tetracyclines as Potent, Broad Spectrum Antibacterial Agents” (J Med Chem, 2015).
# pIC50: −log10 of the molar value.
# Experiments:
# [1] = test system: Pseudomonas aeruginosa; assay: Antibacterial activity against Pseudomonas aeruginosa 1145 infected in immunocompetent BALB/c mouse lung infection model assessed as log reduction in colony forming units at 40 mg/kg, iv bid administered at 2 hrs and 12 hrs post-infection measured 24 hrs post-drug treatment; assay type: functional
# Outline: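 Female BALB/c mice (18−20 g) received intranasal inoculum under light anesthesia. IV treatment at 2 and 12 h postinfection, six mice per group per dose. An untreated group was harvested at 2 h. Lungs were taken 24 h after treatment start, weighed, homogenized, diluted and plated on MacConkey medium overnight at 37 °C, 5% CO2. Read-out: CFU per gram lung.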
# [2] = test system: Staphylococcus aureus; assay: Antibacterial activity against methicillin-resistant, tet(M) tetracycline-resistant Staphylococcus aureus 161 assessed as bacterial growth inhibition by susceptibility testing assay; assay type: functional
# Outline: (§1)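 Broth microdilution MIC per CLSI in 96-well plates; compound stocks prepared and serially diluted in sterile deionized water; cation-adjusted Mueller Hinton broth prepared fresh and held at 4 °C before testing, supplemented with lysed horse blood as appropriate; runs accepted when comparator antibiotics fell within QC ranges for appropriate ATCC quality control strains.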
# [3] = test system: Stenotrophomonas maltophilia; assay: Antibacterial activity against Stenotrophomonas maltophilia 256 assessed as bacterial growth inhibition by susceptibility testing assay; assay type: functional
# Outline: (§2)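 Medium supplemented with lysed horse blood where appropriate. Compound stocks prepared and serially diluted in sterile deionized water. Runs were accepted against QC ranges for comparator antibiotics and ATCC QC strains.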
# [4] = test system: Enterococcus faecalis; assay: Antibacterial activity against tet(M) tetracycline-resistant Enterococcus faecalis 327 assessed as bacterial growth inhibition by susceptibility testing assay; assay type: functional; outline: as §1
# [5] = test system: Escherichia coli; assay: Antibacterial activity against Escherichia coli 107 ATCC 25922 assessed as bacterial growth inhibition by susceptibility testing assay; assay type: functional
# Outline: as §2, with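 “Broth microdilution MIC per CLSI in cation-adjusted Mueller Hinton broth, made fresh and held at 4 °C before testing. Medium” for “Medium”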
# [6] = test system: Burkholderia cenocepacia; assay: Antibacterial activity against Burkholderia cenocepacia 240 assessed as bacterial growth inhibition by susceptibility testing assay; assay type: functional; outline: as §2
# [7] = test system: Streptococcus pneumoniae; assay: Antibacterial activity against tet(M) tetracycline-resistant Streptococcus pneumoniae 160 assessed as bacterial growth inhibition by susceptibility testing assay; assay type: functional
# [8] = test system: Enterococcus faecium; assay: Antibacterial activity against tet(M) tetracycline-resistant Enterococcus faecium 404 assessed as bacterial growth inhibition by susceptibility testing assay; assay type: functional
# [9] = test system: Proteus mirabilis; assay: Antibacterial activity against Proteus mirabilis 385 assessed as bacterial growth inhibition by susceptibility testing assay; assay type: functional
# Outline: as §2, with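 “Broth microdilution MIC per CLSI in cation-adjusted Mueller Hinton broth, made fresh and held at 4 °C before testing. Medium” for “Medium”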
# [10] = test system: Escherichia coli; assay: Antibacterial activity against tet(A) tetracycline-resistant Escherichia coli 155 assessed as bacterial growth inhibition by susceptibility testing assay; assay type: functional; outline: as §1
# [11] = test system: Staphylococcus aureus; assay: Antibacterial activity against Staphylococcus aureus 101 ATCC 29213 assessed as bacterial growth inhibition by susceptibility testing assay; assay type: functional
# Outline: as §2, with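 “Broth microdilution MIC per CLSI in cation-adjusted Mueller Hinton broth, made fresh and held at 4 °C before testing. Medium” for “Medium”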
# [12] = test system: Klebsiella pneumoniae; assay: Antibacterial activity against Klebsiella pneumoniae 457 harboring CTX-M-15 gene assessed as bacterial growth inhibition by susceptibility testing assay; assay type: functional; outline: as §1
# [13] = test system: Acinetobacter baumannii; assay: Antibacterial activity against tet(B) tetracycline-resistant Acinetobacter baumannii 250 assessed as bacterial growth inhibition by susceptibility testing assay; assay type: functional; outline: as §1
# [14] = test system: Pseudomonas aeruginosa; assay: Antibacterial activity against Pseudomonas aeruginosa 694 assessed as bacterial growth inhibition by susceptibility testing assay; assay type: functional
# Outline: as §2, with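 “Broth microdilution MIC per CLSI in cation-adjusted Mueller Hinton broth, made fresh and held at 4 °C before testing. Medium” for “Medium”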
# [15] = test system: Pseudomonas aeruginosa; assay: Ratio of tetracycline IC50 to compound IC50 for antitranslational activity in Pseudomonas aeruginosa 555 BAA-47 by in vitro coupled transcription/translation assay; assay type: functional
# [16] = test system: Enterobacter cloacae; assay: Antibacterial activity against tet(A) tetracycline-resistant Enterobacter cloacae 603 assessed as bacterial growth inhibition by susceptibility testing assay; assay type: functional; outline: as §1
# [17] = test system: Pseudomonas aeruginosa; assay: Antibacterial activity against Pseudomonas aeruginosa 555 BAA-47 assessed as bacterial growth inhibition by susceptibility testing assay; assay type: functional
# Outline: as §2, with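 “Broth microdilution MIC per CLSI in cation-adjusted Mueller Hinton broth, made fresh and held at 4 °C before testing. Medium” for “Medium”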
# [18] = test system: Staphylococcus aureus; assay: Antibacterial activity against tet(K) tetracycline-resistant Staphylococcus aureus 158 assessed as bacterial growth inhibition by susceptibility testing assay; assay type: functional
# [19] = test system: Pseudomonas aeruginosa; assay: Antitranslational activity in Pseudomonas aeruginosa 555 BAA-47 assessed as ribosomal inhibition by in vitro coupled transcription/translation assay; assay type: functional
# Outline: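 P. aeruginosa coupled transcription/translation reactions with a luciferase reporter, run 60 min at 37 °C. Reactions were stopped on ice for 5 min, then luciferase substrate was added and luminescence read. Percent luminescence was plotted against inhibitor concentration, and 50% inhibition versus untreated controls was taken as the IC50.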
# [20] = test system: Pseudomonas aeruginosa; assay: Antibacterial activity against Pseudomonas aeruginosa 1145 assessed as bacterial growth inhibition by susceptibility testing assay; assay type: functional; outline: as §1
# [21] = test system: Pseudomonas aeruginosa; assay: Antibacterial activity against Pseudomonas aeruginosa 694 infected in iv dosed immunocompetent CD-1 mouse thigh infection model assessed as reduction in colony forming units administered twice daily at 2 hrs and 12 hrs post-infection measured 24 hrs post-drug treatment; assay type: functional, organism-based
# Outline: (§3)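 Thigh model: inoculum given intramuscularly into the right thigh on day 0. IV dosing with vehicle, test agent or comparator at 2 and 12 h postinfection. Untreated groups were harvested at 2 and 24 h. Thigh muscle was collected at 24 h postinfection, homogenized in PBS pH 7.4, diluted and plated on Brain Heart Infusion agar + 0.5% charcoal. Read-out: CFU per gram thigh.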
# [22] = test system: Pseudomonas aeruginosa; assay: Antibacterial activity against Pseudomonas aeruginosa 694 infected in immunocompetent CD-1 mouse thigh infection model assessed as log reduction in colony forming units at 5 mg/kg, iv administered twice daily at 2 hrs and 12 hrs post-infection measured 24 hrs post-drug treatment (reference value: 1.8 log10CFU); assay type: functional; outline: as §3
# [23] = Staphylococcus aureus, 161, read-out: MIC
# [24] = Stenotrophomonas maltophilia, 256, read-out: MIC
# [25] = Enterococcus faecalis, 327, read-out: MIC
# [26] = Escherichia coli, 107 ATCC 25922, read-out: MIC
# [27] = Burkholderia cenocepacia, 240, read-out: MIC
# [28] = Streptococcus pneumoniae, 160, read-out: MIC
# [29] = Enterococcus faecium, 404, read-out: MIC
# [30] = Proteus mirabilis, 385, read-out: MIC
# [31] = Escherichia coli, 155, read-out: MIC
# [32] = Staphylococcus aureus, 101 ATCC 29213, read-out: MIC
# [33] = Klebsiella pneumoniae, 457, read-out: MIC
# [34] = Acinetobacter baumannii, 250, read-out: MIC
# [35] = Enterobacter cloacae, 603, read-out: MIC
# [36] = Pseudomonas aeruginosa, 555 BAA-47, read-out: MIC
# [37] = Staphylococcus aureus, 158, read-out: MIC
SMILES,log10CFU/g [1],MIC [20] [µg/mL],"MIC [2, 23] [µg/mL]","MIC [3, 24] [µg/mL]","MIC [4, 25] [µg/mL]","MIC [5, 26] [µg/mL]","MIC [6, 27] [µg/mL]","MIC [7, 28] [µg/mL]","MIC [8, 29] [µg/mL]","MIC [9, 30] [µg/mL]","MIC [10, 31] [µg/mL]","MIC [11, 32] [µg/mL]","MIC [12, 33] [µg/mL]","MIC [13, 34] [µg/mL]","MIC [16, 35] [µg/mL]","MIC [17, 36] [µg/mL]","MIC [18, 37] [µg/mL]",other results
CN(C)[C@@H]1C(O)=C(C(N)=O)C(=O)[C@@]2(O)C(O)=C3C(=O)c4c(O)c5c(c(F)c4C[C@H]3C[C@@H]12)[C@@H]1[C@@H](CCN1C)CN5 (stereo in doubt; 10c) [listing 1 of 2 here],4,4,,,,,,,,,,,,,,,,MIC [2]: 0.5 µg/mL; MIC [3]: 1 µg/mL; MIC [4]: 0.125 µg/mL; MIC [5]: 0.0625 µg/mL; MIC [6]: 8 µg/mL; MIC [7]: <=0.0156 ug ml-1; MIC [8]: 0.0625 µg/mL; MIC [9]: 0.5 µg/mL; MIC [10]: 0.5 µg/mL; MIC [11]: 0.25 µg/mL; MIC [12]: 0.5 µg/mL; MIC [13]: 2 µg/mL; MIC [14]: 8 µg/mL; Ratio IC50 [15]: 10; MIC [16]: 0.5 µg/mL; MIC [17]: 4 µg/mL; MIC [18]: 0.0625 µg/mL; pIC50 [19]: 6.68
NCC[C@H](O)C(=O)N[C@@H]1C[C@H](N)[C@@H](O[C@H]2O[C@H](CN)[C@@H](O)[C@H](O)[C@H]2O)[C@H](O)[C@H]1O[C@H]1O[C@H](CO)[C@@H](O)[C@H](N)[C@H]1O [AMIKACIN],2,1,,,,,,,,,,,,,,,,
CN(C)[C@@H]1C(O)=C(C(N)=O)C(=O)[C@@]2(O)C(O)=C3C(=O)c4c(O)c5c(c(F)c4C[C@H]3C[C@@H]12)[C@@H]1[C@@H](CCN1CCO)CN5,,,4,32,1,1,> 32,0.125,1,8,16,2,4,> 32,16,32,0.25,
CN(C)[C@@H]1C(O)=C(C(N)=O)C(=O)[C@@]2(O)C(O)=C3C(=O)c4c(O)c5c(c(F)c4C[C@H]3C[C@@H]12)[C@H]1N(C)CC[C@@]1(C)CN5,,,8,2,8,0.25,32,0.25,4,8,2,0.5,4,8,4,32,0.125,
CC1C[C@H]2CNc3c(O)c4c(c(OC(F)(F)F)c3[C@H]2N1C)C[C@H]1C[C@H]2[C@H](N(C)C)C(O)=C(C(N)=O)C(=O)[C@@]2(O)C(O)=C1C4=O (stereo partly specified),,,0.0312,0.25,≤ 0.0156,≤ 0.0156,16,≤ 0.0156,0.0312,2,0.0625,0.0312,2,1,2,8,≤ 0.0156,
CN(C)[C@@H]1C(O)=C(C(N)=O)C(=O)[C@@]2(O)C(O)=C3C(=O)c4c(O)c5c(c(F)c4C[C@H]3C[C@@H]12)[C@@H]1[C@@H](CCN1C)CN5 (stereo in doubt; 10c) [listing 2 of 2 here],,,,,,,,,,,,,,,,,,inhibition [21]: Dose-dependent effect
CN(C)[C@@H]1C(O)=C(C(N)=O)C(=O)[C@@]2(O)C(O)=C3C(=O)c4c(O)c5c(c(F)c4C[C@H]3C[C@@H]12)[C@H]1NCC[C@@]1(C)CN5,,,16,32,4,0.5,> 32,0.25,1,4,16,4,4,> 32,16,32,1,
C[C@H]1COc2c(N3CCN(C)CC3)c(F)cc3c(=O)c(C(=O)O)cn1c23.C[C@H]1COc2c(N3CCN(C)CC3)c(F)cc3c(=O)c(C(=O)O)cn1c23.O [LEVOFLOXACIN],,,,,,,,,,,,,,,,,,log10CFU/g [22]: 4.5
CCN1CC[C@H]2CNc3c(O)c4c(c(F)c3[C@H]21)C[C@H]1C[C@H]2[C@H](N(C)C)C(O)=C(C(N)=O)C(=O)[C@@]2(O)C(O)=C1C4=O,,,0.5,1,0.125,0.0625,16,≤ 0.0156,0.0625,1,0.25,0.25,1,2,0.5,8,0.0625,
C[C@@H](O)[C@H]1C(=O)N2C(C(=O)O)=C(S[C@@H]3CN[C@H](C(=O)N(C)C)C3)[C@H](C)[C@H]12 [MEROPENEM],2,4,,,,,,,,,,,,,,,,
